# An excerpt weighted towards active compounds, which were near 2.2% of everything screened.
# b-catenin transl: modulators of beta-catenin nuclear translocation, primary screen, imaging, HeLa cells, immunofluorescence, high-content. nuclear translocation activity, % at 5 µM. 190,000 compounds, 0.3% hits. AID 1665, 2009;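 active = nuclear translocation activity above 50% at 5 µM, with a well cell count of 50 or more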;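 note: per-cell ratio of nuclear to cytoplasmic median beta-catenin stain intensity; plate controls were DMSO negative control for no effect and GSK-3 inhibitor IX positive control for full effect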
#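 Read-out: Nuclear/cytoplasmic beta-catenin signal ratio, % activation | Assay system: Human HeLa cell line | Times: 24 h compound exposure at 37°C, 5% CO2 | Signal: Fluorescence imaging of beta-catenin antibody stain plus DAPI | Dosing: 5 µM primary, 0.02–20 µM confirmation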
# Ba/F3 V617F tox: reduced viability of JAK2V617F-dependent Ba/F3 cells, primary screen, JAK2V617F inhibitor project, cell-based, Ba/F3 EpoR-JAK2V617F, luminescence; ATP luminescence; inhibition, % at 5.6 µM; 220,000 compounds, 1.1% hits; AID 1446, 2008;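 active = inhibition above the campaign mean plus 3 SD over all tested compounds, cut at about 24% in these data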;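 note: cytokine-independent growth of Ba/F3 cells driven by EpoR plus mutant JAK2; 0% = DMSO-treated cells and 100% = JAK inhibitor I control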
# BaF3 parental: parental Ba/F3 cell viability inhibition, counter-screen for JAK2V617F inhibitor project, murine pro-B, CellTiter-Glo luminescence; inhibition, % at 5.6 µM; CellTiter-Glo ATP luminescence; AID 1486, 2009; 220,000 compounds, 1.1% hits;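 active = inhibition above a per-campaign cutoff, the mean inhibition of all tested compounds plus 3 SD, cut at about 27% in these data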;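 note: 0% = DMSO wells and 100% = JAK Inhibitor I control wells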
# IEC-6 tox: cytotoxicity in IEC-6 intestinal epithelial cells, primary screen, cytotoxicity control for KLF5 inhibitor project, cell-based, luminescence | IEC-6 cytotoxicity, luminescence viability | inhibition, % at 5 µM | 290,000 compounds, 0.78% hits;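 note: 0% = plate median of test compound wells and 100% = cytotoxic reference compound wells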
# MT stabilizer: microtubule stabilizers in HeLa cells, primary screen, imaging, high-content imaging | HeLa tubulin immunostaining HCS, 24 h; share of cells brighter than vehicle mean+2SD | % tubulin-high responders, % at 10 µM | 200,000 compounds, 0.83% hits;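 active = plate Z-score above 3 for both tubulin-high and condensed-nucleus cell shares, with cell loss under 80%, at 10 µM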;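 note: anti alpha tubulin signal scored within the nucleus-defined area of each cell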
# APP transl inh: inhibitors of APP translation via 5'UTR reporter, primary screen, APP 5'UTR luciferase, SH-SY5Y cells | SH-SY5Y APP 5'UTR-luciferase reporter, luminescence | inhibition, % at 2 µM | 190,000 compounds, 0.82% hits;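 active = inhibition above a set limit, derived from the sample mean plus 3 SD, cut at about 45% in these data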
# IEC-6 tox confirm: cytotoxic compounds in IEC-6 epithelial cells, confirmation, cytotoxicity control, cell-based, luminescence; inhibition, % at 5 µM; shares compounds with IEC-6 tox; IEC-6 rat intestinal epithelial viability; 1,900 compounds, 63% hits;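 note: 0% = vehicle and 100% = reference cytotoxic drug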
# * marks the source's active call; other numbers are inactive results; · = no result given. Cut-off read from the data, not from the text of the source, unless noted: active = inhibition above about 22%; inactive = the rest.
SMILES,b-catenin transl,Ba/F3 V617F tox,BaF3 parental,IEC-6 tox,MT stabilizer,APP transl inh,IEC-6 tox confirm
Cc1ccccc1NC(=O)c1nc(S(C)(=O)=O)ncc1Cl,·,·,·,39.6*,·,·,14.7
Cc1cc(N2CCOCC2)nc(NCc2ccccc2)n1,0.8,1.6,5.5,8.6,0.7,5.4,·
Oc1ccc(F)c2cccnc12,-3.8,1.3,2.1,1.7,1.8,-8.1,·
O=C(Nc1cccc(Cl)c1)c1cccc(Oc2ccc([N+](=O)[O-])cc2Cl)c1,7.6,1.6,6.8,2.5,7.9,-7.2,·
CCN(CC)c1ccc2nc3ccccc3[n+](CC)c2c1,·,·,·,34.1*,·,·,33.5*
CCCC1=Nc2cc(C(=O)NCCCOCC)ccc2Sc2ccccc21,104.7*,93.4*,91.0*,97.2*,15.0,96.7*,73.8*
Cc1ccc(C(=O)Nc2nnc(S(=O)(=O)N3CCC(C)CC3)s2)cc1,·,·,·,-2.3,·,·,·
COC(=O)c1cc(C(=O)N2CCN(c3cccc(Cl)c3)CC2)cc([N+](=O)[O-])c1,99.5*,72.7*,71.5*,79.4*,12.5,92.3*,53.0*
Cc1ccc(-c2nc(C(Cl)Cl)c3ccccc3n2)cc1,3.7,7.7,4.0,87.1*,·,·,99.3*
Cn1ncc2c(O/N=C(\N)c3ccc(C(C)(C)C)cc3)ncnc21,25.1,75.0*,36.1*,92.7*,·,·,21.2
O=C(Cc1ccc(-n2cccc2)cc1)NCc1ccccc1Cl,62.8*,-1.0,6.3,28.7*,24.5*,4.9,31.6*
COc1ccc(CNC(=O)C/C(C)=N/NC(=O)c2cc(OC)cc(OC)c2)cc1,·,·,·,77.3*,·,·,5.3
Cc1cc(-c2ccc(S(=O)(=O)N(C)c3ccc(C)c(C)c3)s2)on1,·,·,·,52.8*,·,·,42.2*
O=C(CCl)N(c1ccccc1)c1c[nH]c2ccccc12,1.0,101.1*,50.0*,33.8*,14.0,32.0,10.3
O=C(NCCCN1CCCC1=O)c1cn(-c2ccccc2)nc1-c1ccccc1,·,·,·,2.2,·,·,·
O=C(CSc1nc2ccccc2c(=O)[nH]1)Nc1ccccc1C(F)(F)F,·,·,·,29.3*,·,·,18.1
C/C(=N\NC(=O)c1nnn(-c2nonc2N)c1CN1CCc2ccccc21)c1ccccc1O,·,·,·,54.2*,·,·,55.7*
O=C(NCCCCNC(=O)c1ccc(Cl)s1)c1ccc(Cl)s1,0.4,-4.0,-0.2,-1.1,3.3,-0.7,·
COc1ccc(CCN2C(=O)CSC2=Nc2ccc(C(C)C)cc2)cc1OC,1.2,0.7,0.1,-4.3,·,·,·
N#CCCn1cc(/C=N/N=C2\NC(=O)C(CC(=O)O)S2)c(-c2ccc(F)cc2)n1 (centres undefined),2.0,-1.0,-4.3,-8.9,·,·,·
CN(CCC1CCOCC1)C(=O)c1cc(COc2c(F)cccc2F)on1,·,·,·,2.9,·,·,·
CC(C)(CO)NC(=S)NCc1ccco1,4.3,5.0,-2.8,-5.7,·,·,·
Cc1ccc(-n2nnc(-c3ccnc4ccccc34)n2)cc1,0.6,0.2,-1.4,-0.7,3.5,-111.0,·
CCc1nc(SCc2ccc(OCC(C)C)cc2)n[nH]1,·,·,·,5.9,·,·,·
O=C(/C=C/c1ccco1)Nc1ccccn1,45.2,62.6*,56.2*,27.5*,17.5,-72.9,58.5*
CCOC(=O)C1(CCOc2ccccc2)CCN(Cc2cccc3nonc23)CC1,0.7,-1.3,6.2,-1.0,1.8,2.2,·
N#CC(C#N)=C1C=CC=CN1/C(=C\c1ccco1)C(=O)c1ccccc1,-1.0,91.9*,71.4*,73.6*,1.4,96.1*,7.4
O=S(=O)(Nc1nc2ccccc2nc1Nc1cccc(S(=O)(=O)N2CCCCC2)c1)c1ccccc1,·,0.0,6.1,0.7,2.6,1.6,·
Clc1cccc(Cl)c1/C=N/Nc1c(Cl)cncc1Cl,40.4,79.3*,60.6*,57.7*,·,·,54.2*

# Bioassay records deposited in PubChem BioAssay by several laboratories.
